Measurements reported in ChEMBL document CHEMBL5661970 (Cancer Res, 2006).
Calls of active or inactive are those of the source. No cut-off for these calls is given here.

Key:
[1] = biological target: Fibroblast growth factor receptor 4 (Homo sapiens, UniProt P22455); assay: Inhibition of FGFR-4 (unknown origin) in presence of ATP
[2] = biological target: Focal adhesion kinase 1 (Homo sapiens, UniProt Q05397); assay: Inhibition of Fak (unknown origin) in presence of ATP
Summary of the method: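 Cell-free kinase assay using recombinant tyrosine kinases with 1 μmol/L ATP, run in quadruplicate. IC50 values determined.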

[3] = biological target: Platelet-derived growth factor receptor beta (Homo sapiens, UniProt P09619); assay: Inhibition of PDGFR-beta phosphorylation in serum starved human NHDF cells incubated for 1 hr by immunoblotting analysis; type: cell-based
Summary of the method: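 Cells starved overnight in basic medium with 0.5% FBS, incubated 1 h with compound or 0.1% DMSO, then stimulated with human recombinant ligand for 5 min at 37°C. Lysates immunoprecipitated with receptor antibody and immunoblotted for phosphotyrosine. IC50 from nonlinear regression of percentage inhibition (n = 4).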

[4] = biological target: Mitogen-activated protein kinase 1 (Homo sapiens, UniProt P28482); assay: Inhibition of ERK2 phosphorylation in bFGF-stimulated serum-starved human HUVEC cells by immunoblotting analysis; type: cell-based
[5] = test system: HUVEC; assay: Antiproliferative activity against VEGF-induced human HUVEC cells assessed as cell viability incubated for 72 hrs by WST-1 assay
[6] = test system: HUVEC; assay: Antiproliferative activity against bFGF-induced human HUVEC cells assessed as cell viability incubated for 72 hrs by WST-1 assay
[7] = test system: ZR-75-1; assay: Antitumor activity against human ZR-75-1 cells xenografted in gamma-irradiation induced RH-rnu/rnu athymic rat assessed as tumor growth inhibition at 1.0 mg/kg, po administered once daily for 2 weeks and measured on day 14 relative to control; type: functional; conditions: ZR-75-1, light or radiation study, 336 h, read-out: TGI
[8] = test system: BXPC-3; assay: Antitumor activity against human BXPC-3 cells xenografted in gamma-irradiation induced RH-rnu/rnu athymic rat assessed as tumor growth inhibition at 1.0 mg/kg, po administered once daily for 2 weeks and measured on day 13 relative to control; type: functional; conditions: BXPC-3, light or radiation study, 336 h, read-out: TGI
Summary of the method: (§1)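 Rats were γ-irradiated with 7 Gy whole body, and 24 h later received s.c. tumor cells. Fragments (20-30 mg) from ~1,500 mm3 tumors were then implanted s.c. into irradiated athymic rats. Oral dosing at 0.2 or 1 mg/kg or vehicle ran once daily for 2 weeks from day 0. Tumors were measured with calipers twice weekly (length×width²×0.5). TGI% was taken versus vehicle on day 14 (BxPC-3: day 13), with an unpaired t test on RTV.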

[9] = test system: DU-145; assay: Antitumor activity against human DU-145 cells xenografted in gamma-irradiation induced RH-rnu/rnu athymic rat assessed as tumor growth inhibition at 0.2 mg/kg, po administered once daily for 2 weeks and measured on day 14 relative to control; type: functional; conditions: DU-145, light or radiation study, 336 h, read-out: TGI; summary of the method: as §1
[10] = test system: CAKI-1; assay: Antitumor activity against human CAKI-1 cells xenografted in gamma-irradiation induced RH-rnu/rnu athymic rat assessed as tumor growth inhibition at 0.2 mg/kg, po administered once daily for 2 weeks and measured on day 14 relative to control; type: functional; conditions: CAKI-1, light or radiation study, 336 h, read-out: TGI; summary of the method: as §1
[11] = test system: Calu-6; assay: Antitumor activity against human Calu-6 cells xenografted in RH-rnu/rnu athymic rat assessed as tumor growth inhibition at 1.0 mg/kg, po administered […] by DCE-MRI analysis; type: functional, organism-based
Summary of the method: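 Calu-6 tumor-bearing athymic rats were randomized at 274-287 mm3 and dosed orally at 0.2 or 1.0 mg/kg or vehicle once daily on days 0-13. Tumor growth was followed by T2-weighted MRI at 1.5 T through day 21.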

[12] = test system: Calu-6; assay: Antitumor activity against human Calu-6 cells xenografted in RH-rnu/rnu athymic rat assessed as decrease in capillary permeability in tumor at 0.2 mg/kg, po measured on day 13 by DCE-MRI analysis relative to control; type: functional; set-up: scale not given: the % may be the effect or the level left
[13] = test system: Calu-6; assay: Antitumor activity against human Calu-6 cells xenografted in RH-rnu/rnu athymic rat assessed as decrease in capillary permeability in tumor at 1.0 mg/kg, po measured on day 13 by DCE-MRI analysis relative to control; type: functional; set-up: scale not given: the % may be the effect or the level left
[14] = test system: Calu-6; assay: Antitumor activity against human Calu-6 cells xenografted in RH-rnu/rnu athymic rat assessed as increased pericyte coverage at 0.2 mg/kg, po administered for 14 days by immunofluorescence staining analysis relative to control; type: functional; conditions: time 14 day
Summary of the method: (§2)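 Calu-6 xenografted athymic rats were randomized at 273-275 mm3 and dosed orally for 2 weeks. Paraffin sections were double-stained with anti-CD31 and Cy3-anti-α-smooth muscle actin. Pericyte-associated endothelial cells were counted in six fields per tumor, with six tumors per group and Dunnett's test.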

[15] = test system: Calu-6; assay: Antitumor activity against human Calu-6 cells xenografted in RH-rnu/rnu athymic rat assessed as increased pericyte coverage at 1 mg/kg, po administered for 14 days by immunofluorescence staining analysis relative to control; type: functional; conditions: time 14 day; summary of the method: as §2
[16] = AUC (0-infinity) in F344/N JcL-rnu athymic rat at 0.04 mg/kg, po measured upto 72 hrs by HPLC-MS/MS analysis; type: ADME, organism-based; conditions: in vivo
Summary of the method: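 Female athymic rats, four per group, given a single oral dose suspended in 0.5% methyl cellulose in water. Tail-vein blood was drawn at set times up to 72 h. Serum was spiked with internal standard, deproteinated with acetonitrile and analysed by HPLC-MS/MS. AUCinf came from noncompartmental analysis.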

[17] = Apparent oral clearance in F344/N JcL-rnu athymic rat at 0.2 mg/kg, po measured upto 72 hrs by HPLC-MS/MS analysis; type: ADME, organism-based; conditions: in vivo
Summary of the method: (§3)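 Female F344/N JcL-rnu rats, four per group, single p.o. dose suspended in 0.5% methyl cellulose. Tail-vein blood sampled at set times to 72 h. Serum spiked with internal standard, deproteinated with acetonitrile, analysed by HPLC-MS/MS. Parameters derived by noncompartmental analysis.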

[18] = Apparent oral clearance in F344/N JcL-rnu athymic rat at 1 mg/kg, po measured upto 72 hrs by HPLC-MS/MS analysis; type: ADME, organism-based; conditions: in vivo; summary of the method: as §3
[19] = Tmax in F344/N JcL-rnu athymic rat at 1 mg/kg, po measured upto 72 hrs by HPLC-MS/MS analysis; type: ADME, organism-based; conditions: in vivo; summary of the method: as §3
[20] = Tmax in F344/N JcL-rnu athymic rat at 5 mg/kg, po measured upto 72 hrs by HPLC-MS/MS analysis; type: ADME, organism-based; conditions: in vivo; summary of the method: as §3
[21] = Maximum concentration at steady state in F344/N JcL-rnu athymic rat at 0.2 mg/kg/day, po measured upto 72 hrs by HPLC-MS/MS analysis; type: ADME, organism-based; conditions: in vivo
Summary of the method: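 Steady-state serum levels for repeated oral 0.2 mg/kg daily dosing were simulated from single-dose serum data (female F344/N JcL-rnu rats, four per group, tail-vein sampling to 72 h, HPLC-MS/MS, noncompartmental analysis), not measured directly.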

[22] = test system: Calu-6; assay: Antitumor activity against human Calu-6 cells xenografted in RH-rnu/rnu athymic rat assessed as tumor growth inhibition at 1.0 mg/kg, po administered once daily for 2 to 21 days by DCE-MRI analysis; conditions: time 2-21 day
[23] = test system: A549; assay: Antitumor activity against human A549 cells xenografted in F344/N Jcl-rnu athymic rat assessed as reduction in number of CD31-positive cells in viable regions of tumor at 0.04 mg/kg, po administered once daily for 7 days by immunofluorescence staining analysis relative to control; conditions: time 7 day

Sequence of Fibroblast growth factor receptor 4 (P22455 whole entry): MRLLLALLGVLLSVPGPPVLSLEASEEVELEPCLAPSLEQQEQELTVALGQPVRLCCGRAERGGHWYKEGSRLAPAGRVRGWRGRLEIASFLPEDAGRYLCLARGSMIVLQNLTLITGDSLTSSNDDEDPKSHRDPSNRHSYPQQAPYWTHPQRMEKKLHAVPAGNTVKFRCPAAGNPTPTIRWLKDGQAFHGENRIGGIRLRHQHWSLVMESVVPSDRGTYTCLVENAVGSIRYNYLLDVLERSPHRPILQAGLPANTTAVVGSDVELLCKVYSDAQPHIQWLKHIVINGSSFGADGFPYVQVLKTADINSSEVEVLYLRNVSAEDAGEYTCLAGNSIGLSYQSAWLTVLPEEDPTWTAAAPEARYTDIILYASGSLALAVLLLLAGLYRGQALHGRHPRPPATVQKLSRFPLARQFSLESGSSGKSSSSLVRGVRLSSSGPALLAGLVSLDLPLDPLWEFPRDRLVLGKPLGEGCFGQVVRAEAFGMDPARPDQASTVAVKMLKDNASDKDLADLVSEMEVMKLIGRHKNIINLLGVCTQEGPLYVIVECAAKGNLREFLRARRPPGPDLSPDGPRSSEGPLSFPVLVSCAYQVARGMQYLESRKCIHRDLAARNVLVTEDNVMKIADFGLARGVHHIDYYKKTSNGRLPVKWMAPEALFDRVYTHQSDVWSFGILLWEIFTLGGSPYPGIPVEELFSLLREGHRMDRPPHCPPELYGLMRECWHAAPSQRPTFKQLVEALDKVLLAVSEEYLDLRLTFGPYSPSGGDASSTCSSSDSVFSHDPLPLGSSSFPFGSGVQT
Sequence of Focal adhesion kinase 1 (Q05397 whole entry): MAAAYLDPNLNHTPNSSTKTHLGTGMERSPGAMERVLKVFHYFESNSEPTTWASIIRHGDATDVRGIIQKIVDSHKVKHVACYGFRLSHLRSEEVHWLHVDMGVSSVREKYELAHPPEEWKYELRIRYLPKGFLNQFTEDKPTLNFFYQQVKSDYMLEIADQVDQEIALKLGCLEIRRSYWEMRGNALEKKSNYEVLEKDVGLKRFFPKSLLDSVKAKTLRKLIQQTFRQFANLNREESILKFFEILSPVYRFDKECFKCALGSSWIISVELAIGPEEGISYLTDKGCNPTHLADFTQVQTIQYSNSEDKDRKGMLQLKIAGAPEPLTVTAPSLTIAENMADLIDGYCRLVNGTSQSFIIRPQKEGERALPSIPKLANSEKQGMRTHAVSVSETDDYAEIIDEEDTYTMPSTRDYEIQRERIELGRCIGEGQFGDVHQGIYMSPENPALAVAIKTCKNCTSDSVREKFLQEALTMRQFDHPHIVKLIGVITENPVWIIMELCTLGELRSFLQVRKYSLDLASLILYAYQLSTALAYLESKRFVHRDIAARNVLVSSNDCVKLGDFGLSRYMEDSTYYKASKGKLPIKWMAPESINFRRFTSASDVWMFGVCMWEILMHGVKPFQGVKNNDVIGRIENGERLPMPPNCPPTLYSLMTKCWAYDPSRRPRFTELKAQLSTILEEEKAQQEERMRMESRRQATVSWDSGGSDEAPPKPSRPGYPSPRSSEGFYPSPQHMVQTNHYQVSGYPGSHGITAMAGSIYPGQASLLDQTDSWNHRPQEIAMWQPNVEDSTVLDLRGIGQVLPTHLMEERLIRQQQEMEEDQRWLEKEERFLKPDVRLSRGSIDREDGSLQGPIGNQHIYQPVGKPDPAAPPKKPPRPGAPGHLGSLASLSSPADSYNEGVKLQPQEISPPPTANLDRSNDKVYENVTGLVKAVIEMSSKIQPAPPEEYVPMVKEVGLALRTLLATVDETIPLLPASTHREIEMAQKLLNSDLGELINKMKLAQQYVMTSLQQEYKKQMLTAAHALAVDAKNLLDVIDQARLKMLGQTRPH
Sequence of Mitogen-activated protein kinase 1 (P28482 whole entry): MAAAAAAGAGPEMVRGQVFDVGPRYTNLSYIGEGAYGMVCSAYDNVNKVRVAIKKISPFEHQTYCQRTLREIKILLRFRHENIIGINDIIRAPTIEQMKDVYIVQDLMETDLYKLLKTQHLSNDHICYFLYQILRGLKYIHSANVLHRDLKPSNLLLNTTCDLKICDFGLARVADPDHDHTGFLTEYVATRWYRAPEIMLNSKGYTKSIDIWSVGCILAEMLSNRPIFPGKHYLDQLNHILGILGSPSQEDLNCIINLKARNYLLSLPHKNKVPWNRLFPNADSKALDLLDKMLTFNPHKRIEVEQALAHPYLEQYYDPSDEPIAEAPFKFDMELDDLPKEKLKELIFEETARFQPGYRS

COc1cc2nccc(Oc3ccc(NC(=O)Nc4cc(C)on4)c(Cl)c3)c2cc1OC [TIVOZANIB]
IC50 [1]: > 1000 nM
IC50 [2]: > 1000 nM
inhibition [4]: inactive
IC50 [5]: 0.67 nM
IC50 [6]: > 300 nM
inhibition in vivo at 1 mg/kg [7]: 94.3%
inhibition in vivo at 1 mg/kg [8]: 93.5%
inhibition in vivo at 0.2 mg/kg [9]: 90.6%
inhibition in vivo at 0.2 mg/kg [10]: 26.9%
Activity [11]: Active
Activity [12]: 45%
Activity [13]: 61%
Activity [14]: 29.6%
Activity [15]: 50.5%
AUC(0-inf) [16]: 340 ng·h/mL
CL/F [17]: 2.07 mL/min/kg
CL/F [18]: 2.2 mL/min/kg
Tmax [19]: 4.25 h
Tmax [20]: 3.5 h
Cmax [21]: 124 ng/mL
Activity [22]: Active
Activity [23]: 15.7%
